Source: ChEMBL document CHEMBL4811308, “Design, synthesis and broad spectrum antibreast cancer activity of diarylindoles via induction of apoptosis in aggressive breast cancer cells” (Bioorg Med Chem, 2021)
Activity calls are given as the source filed them. No cut-off for these calls is given here.

How the values were obtained:
[1] = tested on: PC-3; experiment: Cytotoxicity against human PC-3 cells assessed as reduction in cell viability incubated for 24 hrs by MTT assay; type: functional, cell-based; conditions: PC-3, 24 h
Method in brief: (§1)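 MTT viability: cells seeded at 1 × 10^4/well, grown 24 h, then exposed to a concentration range of compound for 24 h. MTT (5 mg/mL stock) added for 3 h, formazan dissolved in DMSO, absorbance read at 540 nm.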

[2] = tested on: MCF7; experiment: Cytotoxicity against human MCF7 cells assessed as reduction in cell viability incubated for 24 hrs by MTT assay; type: functional, cell-based; conditions: MCF7, 24 h; method in brief: as §1
[3] = tested on: MDA-MB-231; experiment: Cytotoxicity against human MDA-MB-231 cells assessed as reduction in cell viability incubated for 24 hrs by MTT assay; type: functional, cell-based; conditions: MDA-MB-231, 24 h; method in brief: as §1
[4] = tested on: HEK293; experiment: Cytotoxicity against human HEK293 cells assessed as reduction in cell viability incubated for 24 hrs by MTT assay; type: cell-based; conditions: HEK293, 24 h; method in brief: as §1
[5] = biological target: Tubulin (Homo sapiens) (UniProt P68371+Q9H4B7+P0DPH7+P68366+Q13509+Q71U36+P04350+Q3ZCM7+P07437+P68363+Q9BQE3+Q6PEY2+Q13885+Q9BVA1+Q9BUF5); experiment: Induction of tubulin polymerization (unknown origin) at 10 uM incubated for 1 hr by spectrometric analysis; type: protein-complex assay

SMILES: COc1ccc2c(c1)c(Cc1ccc(O)cc1)c(-c1cc(OC)c(OC)c(OC)c1)n2Cc1ccc(O)cc1
- IC50 [1]: > 30 µM
- IC50 [2]: > 30 µM
- IC50 [3]: > 30 µM

SMILES: COc1ccc2c(c1)cc(-c1cc(OC)c(OC)c(OC)c1)n2Cc1ccc(OCCN(C)C)cc1
- IC50 [1]: 6.87 µM
- IC50 [2]: 6.67 µM
- IC50 [3]: 7.84 µM

SMILES: COc1ccc2c(c1)cc(-c1cc(OC)c(OC)c(OC)c1)n2Cc1ccccc1
- IC50 [1]: > 30 µM
- IC50 [2]: > 30 µM
- IC50 [3]: > 30 µM

SMILES: CC/C(=C(\c1ccccc1)c1ccc(OCCN(C)C)cc1)c1ccccc1 [TAMOXIFEN]
- IC50 [4]: 22.4 µM
- IC50 [1]: 15.8 µM
- IC50 [2]: 8.42 µM

SMILES: COc1ccc2c(c1)c(Cc1ccccc1)c(-c1cc(OC)c(OC)c(OC)c1)n2Cc1ccccc1
- IC50 [1]: > 30 µM
- IC50 [2]: > 30 µM
- IC50 [3]: > 30 µM

SMILES: COc1ccc2c(c1)cc(-c1cc(OC)c(OC)c(OC)c1)n2Cc1ccc(OC(C)CN(C)C)cc1 (stereo unspecified)
- IC50 [1]: 13.3 µM
- IC50 [2]: 14.7 µM
- IC50 [3]: 10.6 µM

SMILES: COc1ccc2c(c1)cc(-c1cc(OC)c(OC)c(OC)c1)n2Cc1ccc(OCCN2CCCCC2)cc1
- IC50 [1]: 21.8 µM
- IC50 [2]: 21.6 µM
- IC50 [3]: > 30 µM

SMILES: COc1ccc(Cc2c(-c3cc(OC)c(OC)c(OC)c3)n(Cc3ccc(OC)cc3)c3ccc(OC)cc23)cc1
- IC50 [1]: > 30 µM
- IC50 [2]: > 30 µM
- IC50 [3]: > 30 µM

SMILES: COc1ccc2c(c1)cc(-c1cc(OC)c(OC)c(OC)c1)n2Cc1ccc(OCCN2CCCC2)cc1
- IC50 [1]: 6.03 µM
- IC50 [2]: 5.08 µM
- IC50 [3]: 12.4 µM

SMILES: COc1ccc2c(c1)c(Cc1ccc(OCCN3CCCC3)cc1)c(-c1cc(OC)c(OC)c(OC)c1)n2Cc1ccc(OCCN2CCCC2)cc1
- IC50 [1]: 7.48 µM
- IC50 [2]: 4.25 µM
- IC50 [3]: 9.45 µM

SMILES: COc1ccc2c(c1)cc(-c1cc(OC)c(OC)c(OC)c1)n2Cc1ccc(O)cc1
- IC50 [1]: > 30 µM
- IC50 [2]: > 30 µM
- IC50 [3]: 17.3 µM

SMILES: COc1ccc2c(c1)cc(-c1cc(OC)c(OC)c(OC)c1)n2Cc1ccc(OCc2ccccc2)cc1
- IC50 [1]: > 30 µM
- IC50 [2]: > 30 µM
- IC50 [3]: > 30 µM

SMILES: CC(=O)O[C@H]1C(=O)[C@@]2(C)[C@H]([C@H](OC(=O)c3ccccc3)[C@]3(O)C[C@H](OC(=O)[C@H](O)[C@@H](NC(=O)c4ccccc4)c4ccccc4)C(C)=C1C3(C)C)[C@]1(OC(C)=O)CO[C@@H]1C[C@@H]2O [PACLITAXEL]
- IC50 [4]: 5.8 µM
- IC50 [1]: 2.6 µM
- Activity [5]: Active
- IC50 [2]: 0.48 µM
- IC50 [3]: 1.6 µM

SMILES: COc1ccc(Cn2c(-c3cc(OC)c(OC)c(OC)c3)cc3cc(OC)ccc32)cc1
- IC50 [1]: > 30 µM
- IC50 [2]: > 30 µM
- IC50 [3]: > 30 µM

SMILES: COc1ccc2[nH]c(-c3cc(OC)c(OC)c(OC)c3)cc2c1
- IC50 [1]: > 30 µM
- IC50 [2]: > 30 µM
- IC50 [3]: > 30 µM

SMILES: CCOC(=O)COc1ccc(Cn2c(-c3cc(OC)c(OC)c(OC)c3)cc3cc(OC)ccc32)cc1
- IC50 [1]: > 30 µM
- IC50 [2]: > 30 µM
- IC50 [3]: > 30 µM

SMILES: CCN(CC)CCOc1ccc(Cn2c(-c3cc(OC)c(OC)c(OC)c3)cc3cc(OC)ccc32)cc1
- IC50 [1]: 15 µM
- IC50 [2]: 29.8 µM
- IC50 [3]: 13.2 µM

SMILES: COc1ccc2c(c1)c(Cc1ccc(OCc3ccccc3)cc1)c(-c1cc(OC)c(OC)c(OC)c1)n2Cc1ccc(OCc2ccccc2)cc1
- IC50 [1]: > 30 µM
- IC50 [2]: > 30 µM
- IC50 [3]: > 30 µM
